Hits are enriched below; roughly 2.2% of the tested compounds scored in any of these assays.
Neddyl block: blocks human cullin neddylation; P61081+Q13564; AID 651699; hit rate 0.58% among 360,000; TR-FRET cullin neddylation, biochemical; inhibition, % at 25 µM; in the data active = inhibition above about 36%
HKDC1 inhibitor: blocks human hexokinase HKDC1 activity; Q2TB90; recombinant HKDC1, G6PDH/diaphorase resazurin coupled fluorescence; inhibition, % at 20 µM; hit rate 0.16% among 340,000;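 active = inhibition above about 35% when tested at 20 µM, limit read from the data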;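 also: plate controls were DMSO wells with enzyme for no effect and DMSO wells lacking enzyme for full effect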
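System: Recombinant HKDC1 hexokinase | Amount: HKDC1 at 5 µg/mL | Reagent: Glucose with 1 mM ATP | Doses: Single 20 µM dose | Incubation: Reaction time 90 min, room temperature, protected from light | Signal: Coupled resazurin fluorescence, excitation 525 nm, emission 613 nm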
PfGluPho inh: PfG6PD (Plasmodium falciparum) enzyme inhibition. PfGluPho enzyme, NADPH resazurin-diaphorase fluorescence. inhibition, % at 20 µM. hit rate 0.78% among 350,000;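 active = inhibition reaching at least a set limit at 20 µM in the primary screen, cut at about 59% in these data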;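 also: 0% = DMSO wells with substrate and 100% = DMSO wells lacking glucose-6-phosphate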
PfM18AAP inh-1: PfM18AAP enzyme inhibition; recombinant PfM18AAP, H-Glu-NHMec fluorogenic cleavage; inhibition, % at 7.35 µM; hit rate 1.2% among 290,000; AID 1822;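 active = inhibition above the campaign mean inhibition over all tested compounds plus 3 SD, cut at about 28% in these data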;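 also: 0% = plate median of test compound wells and 100% = 2 mM ZnCl2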
PfM18AAP inh-2: PfM18AAP inhibition, confirmation; hit rate 28% among 2,400; shares compounds with PfM18AAP inh-1; recombinant PfM18AAP, H-Glu-NHMec fluorogenic cleavage; inhibition, % at 7.35 µM;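 active = mean inhibition over replicate wells above the hit cutoff set for the earlier primary screen, cut at about 29% in these data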;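 also: 0% = median of test compound wells and 100% = 2 mM ZnCl2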
CTSL1 counter: Cathepsin L (human) inhibition, confirmation; inhibition, % at 5.96 µM; AID 2178; 2,400 tested, under 10 active; purified cathepsin L1, Z-Leu-Arg-MCA fluorescence; shares compounds with PfM18AAP inh-1;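 active = average inhibition across replicates above the hit cutoff set in the earlier primary screen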;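 also: 0% = median of test compound wells and 100% = Z-Phe-Ala-diazomethylketone 1 µM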
Target sequence (P07711 whole entry, looked up): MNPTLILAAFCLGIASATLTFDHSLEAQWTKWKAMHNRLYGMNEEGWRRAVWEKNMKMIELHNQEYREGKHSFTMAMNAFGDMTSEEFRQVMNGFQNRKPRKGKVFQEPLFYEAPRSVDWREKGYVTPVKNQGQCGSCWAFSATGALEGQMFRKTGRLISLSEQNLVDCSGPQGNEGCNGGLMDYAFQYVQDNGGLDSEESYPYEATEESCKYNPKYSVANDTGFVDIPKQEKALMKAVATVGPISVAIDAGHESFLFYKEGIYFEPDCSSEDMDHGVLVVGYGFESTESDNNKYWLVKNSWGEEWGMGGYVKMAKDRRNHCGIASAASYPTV
* marks the source's active call; other numbers are inactive results; i = inactive; . = no result given; ! = repeats disagree.

SMILES	Neddyl block	HKDC1 inhibitor	PfGluPho inh	PfM18AAP inh-1	PfM18AAP inh-2	CTSL1 counter
CC(=O)N1CCN(S(=O)(=O)c2ccc(C)cc2)C1c1ccc(N(C)C)cc1 (stereo unspecified)	3	-2	0	36*	-27	-1
COc1cccc(/C=N/Nc2nnc(C)n2N)c1O	6	-6	24	39*	-8	0
CC1(C)C2([N+](=O)[O-])CN3CC1([N+](=O)[O-])CN(C2)C3c1ccc(O)c(O)c1 (stereo unspecified)	-4	-5	-9	77*	84*	4
CCN(CC)CCCNc1oc(/C=C/c2ccccc2)nc1C#N	.	1	2	-8	.	.
CN(C)Cc1cc(C(C)(C)C)cc(C(C)(C)C)c1O	0	-3	-14	-3	.	.
COc1ccc(C=NNc2ccc(S(=O)(=O)Nc3ccccc3C(=O)O)cc2[N+](=O)[O-])c(OC)c1	-11	3	-25	.	.	.
COc1ccc(C/C(C)=N/Nc2nc(C)cc(=O)[nH]2)cc1	-4	-8	5	31*	.	.
CN1CCc2c(sc3nc(SCC(=O)NCc4ccco4)n(-c4ccccc4)c(=O)c23)C1	9	-2	8	39*	-3	-1
O=C1C(Cc2ccccc2)SC(=Nc2ccccc2)N1c1ccccc1 (stereo unspecified)	3	8	7	0	.	.
CC(Sc1nc2ccccc2s1)C(=O)N(C)Cc1ccccc1 (stereo unspecified)	0	1	5	5	.	.
Cc1ccc(NC(=O)COc2ccccc2C(=O)NCCN(C)C)cc1	.	.	.	4	.	.
CN(C)S(=O)(=O)c1cccc(-c2nn(-c3ccccc3)cc2/C=C(/C#N)C(=O)NCc2ccco2)c1	22	-6	9	-9	.	.
O=C(/C=C/c1cccc(Cl)c1)c1ccc([N+](=O)[O-])o1	i	61*	97*	.	.	.
O=C(Nc1ccc(Cl)cc1)P(=O)(O)c1ccccc1	-4	-6	-20	.	.	.
Cc1ccccc1-c1cc(C(=O)NCc2cccc(Br)c2)n(CC2CC(c3cccnc3)=NO2)n1 (stereo unspecified)	-20	2	21	.	.	.
Cc1ccc(S(=O)(=O)/N=C2\C=C(NS(=O)(=O)c3ccccc3)C(=O)c3ccccc32)cc1	-48	29	14	.	.	.
COc1ccc(-n2c(SCC(=O)NCc3ccco3)nc3sc4c(c3c2=O)CCN(C)C4)cc1	-20	0	22	34*	-18	-4
CCCc1cc(=O)n2[nH]c(C)c(-c3ccc(OC)cc3)c2n1	16	-3	-2	0	.	.
Cc1ccc(C(c2sc3ncnn3c2O)N2CCC(C)CC2)cc1 (stereo unspecified)	-3	-4	6	56*	-24	0
CC(=O)c1ccc(N2CCN(C(=O)c3ccc(C(=O)c4ccccc4)cc3)CC2)cc1	-17	5	-5	.	.	.
Cc1ccc(NS(=O)(=O)c2ccc(N3CCN(c4ccc(O)cc4)CC3)c([N+](=O)[O-])c2)c(C)c1	-25	10	42	27	.	.
COc1ccccc1CNc1ccc(CNc2ncn[nH]2)cc1	-4	-3	-17	33*	-17	1
COCc1ccc(C(=O)Nc2cccc(S(=O)(=O)N(C)c3ccccc3)c2)cc1	7	1	18	.	.	.
CN(Cc1ccccc1)S(=O)(=O)c1ccc(Cl)c(C(=O)NCc2cccnc2)c1	4	-8	-3	.	.	.
COc1cccc2c1C1COC3C4CC(C(=O)O)C(C(C2)N13)N4C (stereo unspecified)	3	-6	20	.	.	.
SMILES	Neddyl block	HKDC1 inhibitor	PfGluPho inh	PfM18AAP inh-1	PfM18AAP inh-2	CTSL1 counter
COc1cc(/C=N/Nc2nc(C)nc3c2cnn3-c2ccccc2)ccc1O	.	3	5	33*	-26	0
Cc1cccc2sc(NNC(=O)c3cc(=O)c4ccccc4o3)nc12	-15	-23	25	44*	-1	-4
COc1ccc(C)cc1N(C(=O)c1snc(C(N)=O)c1N)C(C(=O)NC1CCCCC1)c1ccc(C)o1 (stereo unspecified)	44*	6	11	3	.	.
CCOC(=O)c1c(C)oc2c(CC(=O)c3ccccc3)c(Cl)c(O)c(O)c12	-2	-10	-18	45*	24	3
O=C(CSc1nc2[nH]ncc2c(=O)[nH]1)c1ccccc1	3	-8	-16	48*	40*	4
COc1cc(OC)c2c(c1O)OC(c1ccccc1)CC2=O (stereo unspecified)	-1	-1	27	49*	0	4
CN1CCN(NC(=O)Nc2ccc([N+](=O)[O-])cc2)CC1	-13	-1	15	2	.	.
Nc1nncn1C(=O)CCCOc1ccc(Cl)cc1Cl	2	15	-7	47*	63*	4
Cc1ccc(NS(=O)(=O)c2ccc(-n3cccn3)cc2)nc1	.	-3	-4	1	.	.
C[n+]1ccc(CC2C(=[N+]([O-])[O-])C=Nc3ncnn32)cc1 (stereo unspecified)	-23	-6	10	32*	-10	6

High-throughput results as filed in PubChem BioAssay.
